# From PubChem
# In the library only some 2.4% were active in any assay of this set; here they are far more common.
# Scp-1 inhibitor – Scp-1 (human) phosphatase inhibition. Q9GZU7. Recombinant Scp1, phosphopeptide, malachite green phosphate absorbance. inhibition, % at 20 µM. actives 0.88% (n = 340,000);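 active means inhibition above about 50% at 20 µM, limit read from the data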;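 further: plate controls were DMSO wells with enzyme for no effect and wells lacking enzyme for full effect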
# Target sequence (Q9GZU7 76-261 limits assumed): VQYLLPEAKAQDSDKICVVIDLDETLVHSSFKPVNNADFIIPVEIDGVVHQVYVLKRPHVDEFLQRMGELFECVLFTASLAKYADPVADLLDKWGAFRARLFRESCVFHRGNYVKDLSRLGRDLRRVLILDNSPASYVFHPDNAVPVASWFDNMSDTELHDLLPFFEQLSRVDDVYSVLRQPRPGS
#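 Incubation: 45 min enzyme reaction at room temperature / System: truncated SCP-1 phosphatase (76-261aa) / Reagent: Phospho 17-mer peptide substrate / Buffer or medium: Acidic Tris acetate buffer with magnesium and detergent / Signal: absorbance at 630 nm / Doses: one concentration, 20 µM, with 1.0% DMSO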
# SUMO1-SIM PPI – modulators of human SUMO1-mediated protein-protein interactions; P63165; SUMO1 binding to a labelled peptide, TR-FRET, 1 h; inhibition, % at 20 µM; actives 0.33% (n = 360,000); AID 602429; in the data active means inhibition above about 37%
# Target sequence (P63165 whole entry, looked up): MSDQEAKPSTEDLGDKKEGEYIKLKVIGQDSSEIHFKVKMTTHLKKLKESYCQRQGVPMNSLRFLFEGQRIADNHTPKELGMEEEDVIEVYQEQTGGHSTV
# NadD inh – NadD (S. aureus) enzyme inhibition. inhibition, % at 20 µM. purified NadD enzyme, colorimetric absorbance read-out. actives 0.78% (n = 360,000); in the data active means inhibition above about 26%
# STEP block – blocks human striatal-enriched tyrosine phosphatase; recombinant STEP, OMFP fluorogenic substrate, fluorescence; inhibition, % at 20 µM; actives 0.25% (n = 360,000);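 active means inhibition at 20 µM, scaled per plate between control wells, above about 37%, limit read from the data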;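 further: 0% = DMSO with enzyme and substrate and 100% = substrate only without enzyme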
#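 System: STEP phosphatase, cell-free reaction; Buffer or medium: Bis-Tris pH 6.0 buffer with DTT, detergent; Incubation: 20 min at room temperature, dark; Measured by: fluorescence, 480/540 nm.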
# DNMT1 block – DNMT1 (human) enzyme inhibition. P26358. DNMT1 molecular beacon, Hinp1I cleavage, fluorescence. inhibition (reported as % activation of signal), % at 10 µM. actives 0.83% (n = 360,000); in the data active means inhibition above about 50%
# LMPTP inh – blocks human LMPTP phosphatase. P24666. recombinant LMPTP-A, OMFP fluorogenic substrate, fluorescence intensity. inhibition, % at 20 µM. actives 0.22% (n = 360,000). AID 651560;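 active means compounds that cut the enzyme signal by at least half of the control window in the single-dose screen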;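 further: plate controls were DMSO wells with enzyme plus substrate for no effect and substrate without enzyme for full effect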
# Target sequence (P24666 whole entry, looked up): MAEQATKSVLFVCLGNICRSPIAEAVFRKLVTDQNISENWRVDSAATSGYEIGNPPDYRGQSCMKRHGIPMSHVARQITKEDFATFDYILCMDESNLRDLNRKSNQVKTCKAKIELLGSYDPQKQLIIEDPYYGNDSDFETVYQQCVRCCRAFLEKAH
#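 Buffer or medium: Bis-Tris pH 6.0, DTT, detergent; Assay system: LMPTP-A enzyme; Quantity: 0.625 nM enzyme; Detection: endpoint fluorescence intensity; Times: 50 min dark incubation at room temperature; Controls: substrate-only low control, DMSO enzyme-plus-substrate high control; Doses: single 20 µM dose; Read-out: percent inhibition versus substrate-only and uninhibited controls; Reagent: 400 µM OMFP.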
# * hit, by the source's call; . = no result given.
SMILES,Scp-1 inhibitor,SUMO1-SIM PPI,NadD inh,STEP block,DNMT1 block,LMPTP inh
CC(=O)Nc1ccc(S(=O)(=O)CC(=O)CS(=O)(=O)c2ccc(NC(C)=O)cc2)cc1,.,8.6,1.2,-2.7,19.3,-0.5
Nc1c(/C=C2/C=CC(=O)C(O)=C2)c(=O)nc2sc(CC(=O)N3CCCC3)nn12,87.9*,-7.7,4.5,4.6,21.1,3.7
COc1cccc(CN(C)C(=O)c2ccc3nccnc3c2)c1,-4.3,0.9,6.9,5.1,-5.0,-5.1
N/C(=N\OC(=O)c1ccc(OCC(F)(F)F)nc1)c1ccc(Cl)cc1,-9.5,8.5,0.5,1.0,7.7,-1.9
CCCCCCc1cc2cc(C(=O)NCc3ccccc3)c(=N)oc2cc1O,-4.6,-0.4,31.3*,-10.8,10.3,0.8
O=C(c1ccccc1)c1c2c(cc3sc4ccccc4[n+]13)-c1cccc3cccc-2c13,-4.2,-17.8,10.4,2.7,57.6*,69.4*
CCOc1cc(C(=O)N2CCC(CC3CC(c4ccc(Cl)cc4)=NO3)(C(=O)NCC3CCCCC3)CC2)cc(OCC)c1OCC (stereo not given),-6.5,5.4,14.9,2.9,-11.8,4.1
CCCCCC(=O)NC(NC(=S)NC1CCS(=O)(=O)C1)C(Cl)(Cl)Cl (stereo not given),-4.0,58.7*,1.2,-1.2,5.6,-0.8
O=C(CSc1nnc(SCc2ccccc2)s1)N/N=C/c1c[nH]c2ccccc12,-2.3,75.2*,-4.8,4.2,4.0,12.2
CC(Sc1nnc(NCc2ccccc2)s1)C(=O)Nc1ccc2c(c1)C(=O)c1ccccc1C2=O (stereo not given),3.7,-12.0,38.4*,2.4,-8.3,0.3
Cn1c(=O)c(=O)n(C)c2cc([N+](=O)[O-])c([N+](=O)[O-])cc21,-0.3,-36.5,0.1,3.9,-5.3,-1.2
COc1ccccc1-n1c(SCC(=O)N2CCOCC2)nc2ccccc2c1=O,-0.8,1.3,-11.2,0.7,1.9,-0.4
COc1cccc(Cn2c(N)c(C#N)c3nc4ccccc4nc32)c1OC,6.0,39.7*,10.8,1.8,39.8,9.5
O=C(CSC(=S)N1CCCCC1)Nc1nc(-c2ccccc2)c(-c2ccccc2)o1,1.1,50.5*,16.3,3.1,4.2,2.7
Oc1cc(CNCc2ccccc2)c(O)cc1CNCc1ccccc1,0.5,-4.5,57.3*,2.8,29.9,7.6
CCCN1CCN(C(=O)Cn2cnc3sc(C)c(S(=O)(=O)N4CCC(C)CC4)c3c2=O)CC1,-5.8,47.7*,-2.9,-1.9,15.9,-0.9
Cc1nnc(C)c2c(C)n(-c3ccc4ncccc4c3)c(C)c12,0.6,-0.7,12.2,3.4,-7.1,53.7*
Nc1c(C(=O)Nc2ccc(Br)cc2)sc2nc(N3CCOCC3)c3c(c12)CCCC3,.,2.2,16.5,-3.6,50.1*,-0.8
O=C(Nc1nc2ccc(F)cc2s1)c1cccc(S(=O)(=O)N2CCc3ccccc32)c1,-11.7,1.5,21.7,-0.8,-8.3,2.8
C=C1C[C@H](O[C@@H]2O[C@H](CO)[C@@H](O)[C@H](O)[C@H]2O)[C@@H]2[C@H](OC(=O)[C@H]2C)[C@H]2[C@H](C)[C@H](O)C[C@@H]12,-8.1,8.0,-0.7,-0.9,-2.0,-0.9
CN(C)c1ccc(Cc2cc3c(O)ccc(O)c3cc(Cc3ccc(N(C)C)cc3)c2=O)cc1,29.9,41.8*,67.6*,7.2,81.3*,49.8
Cc1ccc([C@@H]2CC=C(C(=O)O)CN2S(=O)(=O)c2ccc(C)cc2)cc1,-5.2,2.4,-2.4,0.6,0.2,0.0
O=C(CCl)Nc1nc(-c2ccco2)c(-c2ccco2)s1,-7.1,21.7,6.5,-3.2,38.5,2.5
FC(F)(F)c1cccc(Oc2cc(C(F)(F)F)nc(-c3ccccn3)n2)c1,-9.7,54.4*,6.5,1.6,1.4,1.4
COc1ccccc1C=NN1C(=O)CSC1=S,-0.3,-2.8,1.3,-2.5,-30.5,0.3
SMILES,Scp-1 inhibitor,SUMO1-SIM PPI,NadD inh,STEP block,DNMT1 block,LMPTP inh
O=C(COC(=O)c1ccc(Br)o1)Nc1ccc2[nH]c(=O)[nH]c2c1,1.1,38.5*,-2.7,2.4,7.8,-0.7
CCN(CC)CCCN1C(=O)C2C(C(=O)Nc3ccc(C(C)C)cc3)C3C=CC2(O3)C1C(=O)NC1CCCCC1 (stereo not given),-5.8,16.3,-4.3,-3.4,-0.4,-0.4
COc1ccc(CNC(=O)c2sc(=O)n(Cc3ccccc3OC)c2C)cc1,.,1.5,-9.0,2.2,-6.4,0.1
CC[n+]1c(/C=C2\Sc3ccccc3N2C)ccc2cccc(C)c21,3.9,-116.9,12.6,13.6,19.1,80.8*
O=C(NC1CCCCC1)c1sc(=S)n2c1[nH]c(=O)c1ccccc12,80.0*,10.5,4.4,7.6,-6.0,18.6
O=C(CCN1C(=O)/C(=C/c2ccccc2)SC1=S)NNC(=O)c1cccnc1,1.5,-15.9,7.2,3.6,1.4,-0.7
CCn1cc([N+](=O)[O-])c(C(=O)N2N=C(c3ccc4ccccc4c3)CC2c2cc(Br)ccc2O)n1 (stereo not given),-12.1,2.4,40.1*,-0.8,-22.8,3.1
C[C@@H]1CCCCO[C@H](CN(C)S(=O)(=O)c2ccccc2)[C@@H](C)CN([C@H](C)CO)C(=O)c2cc(NC(=O)Cc3ccccc3)ccc2O1,.,3.0,-4.2,-2.2,-1.5,-1.0
O=C1N/C(=C/c2ccc(N3CCOCC3)o2)C(=O)N1c1ccccc1,5.4,-12.8,5.4,-1.3,-2.1,-2.0
O=C(Nc1ccc(N2CCOCC2)cc1)c1ccc2nc(-c3ccco3)c(-c3ccco3)nc2c1,12.1,-3.1,10.2,2.1,3.1,3.7
O=C(N/N=C\C=C\c1ccc([N+](=O)[O-])o1)c1cccs1,57.4*,8.7,-6.9,12.3,80.6*,5.9
C=CCOc1cccc(/C=C\c2nc(O)c([N+](=O)[O-])c(=O)[nH]2)c1,-6.8,2.6,0.4,2.6,5.9,-1.5
O=C1CSC(=S)N1/N=C/c1ccc(O)c(O)c1O,52.9*,10.3,8.3,14.6,3.7,64.9*
CC(C)c1onc(C(=O)N2CCN(C(c3ccccc3)c3ccccc3)CC2)c1[N+](=O)[O-],21.3,43.2*,10.3,0.8,2.6,-0.6
CC1=NOC(=O)/C1=C\c1ccc(-c2ccccc2Br)o1,-3.4,29.9,21.5,3.4,51.7*,5.2
Cc1ccccc1CNC(=O)c1csc([C@@H]2O[C@H](CO)[C@@H](O)[C@H]2O)n1,.,-2.5,3.2,0.4,3.8,-0.1
O=C1CC(N2CCC(c3nc4ccccc4o3)CC2)C(=O)N1 (stereo not given),-12.6,1.8,-0.2,0.1,1.4,-1.9
CCNC(=O)C/C(C)=N/NC(=O)C(=O)Nc1ccc(CC)cc1,-5.5,2.7,2.1,3.9,-1.7,-1.1
